# Test results from publication PMC3924180 (Analytical chemistry, 2013).
# Columns and labels:
# [1] = tested on: protein tyrosine phosphatase (PTP); assay: Single cell phosphatase activity assay; type: cell-based, human; conditions: BEAS-2B cells pretreated with the inhibitor; abstract
# Method in brief: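 BEAS-2B cells grown in KGM on glass-coverslip chambers, kept at 37 °C under warm ECB (HEPES buffer, pH 7.4). Microinjected with fluorescent phosphopeptide substrate pTS13 and laser-lysed after 60 s. Contents were electrokinetically loaded and separated by CE-LIF in borate/SDS/NaCl, pH 7.4. Dephosphorylation was taken as the […] peak area over the combined pTS13 + TS13 areas. Treated and untreated cells were compared by bootstrapping (10,000 samples).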
# [2] = tested on: protein tyrosine phosphatase (PTP); assay: Single cell phosphatase activity assay; type: cell-based, human; conditions: primary hAECs pre-incubated with the inhibitor; abstract
Compound,inhibition relative to PTP activity in untreated controls [1],median PTP inhibition [2]
[Zn+2] [Zn^2+],69%,88%
pervanadate,76%,91%
"O=C1C=Cc2ccccc2C1=O [1,2-naphthoquinone]",100%,87%
